Bioassay records deposited in PubChem by several laboratories.
CCR6 antagonist: antagonists of human CCR6 receptor; 340,000 tested, 0.49% active; CHO-K1 CCR6 PathHunter beta-arrestin, luminescence, CCL20-stimulated; P51684; inhibition, % at 20 µM;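 active = compounds whose inhibition of the agonist-driven luminescence signal at 20 µM reaches about 50%, limit read from the data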;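 also: cells stimulated with CCL20 at 14 nM final; plate controls were DMSO with CCL20 for no effect and DMSO without agonist for full effect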
APJ ag: activates the human apelin receptor APJ | 330,000 tested, 0.11% active | AID 2520 | activation, % at 20 µM | CHO-K1 APJ PathHunter beta-arrestin, luminescence; 0% DMSO wells, 100% apelin | P35414;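 active = activation more than six SD over the plate average, tested at 20 µM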;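 also: 0% = DMSO alone and 100% = apelin-13 at 10 nM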
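Assay system: CHO-K1 APJ beta-arrestin complementation cell line / Compound: single test compound dose, 20 µM final, 1% DMSO / Times: overnight seeding, 90 min compound at 25 °C, 1 h detection / Technique: beta-gal luminescence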
CXCR6 block: CXCR6 (human) receptor inhibition | CHO-K1 PathHunter CXCR6 beta-arrestin, luminescence | inhibition, % at 20 µM | 360,000 tested, 0.36% active | AID 602244 | O00574; in the data active = inhibition above about 34%, passing the limit was not always enough;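 also: antagonist mode with CXCL16 agonist at 10 nM final; 0% = 10 nM CXCL16 with DMSO and 100% = unstimulated wells without agonist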
HTR2A ag: agonists of mouse serotonin 5-HT2A receptor (HTR2A); activation, % at 7.6 µM; CHO-K1 mHTR2A beta-arrestin complementation, luminescence; percent of 30 µM serotonin response; 360,000 tested, 0.66% active; AID 624169;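 active = activation above a run cutoff, the mean activation of all tested compounds plus 3 SD, cut at about 14% in these data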;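 also: 0% = plate median of compound wells and 100% = 30 µM serotonin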
Target sequence (P35363 whole entry, looked up): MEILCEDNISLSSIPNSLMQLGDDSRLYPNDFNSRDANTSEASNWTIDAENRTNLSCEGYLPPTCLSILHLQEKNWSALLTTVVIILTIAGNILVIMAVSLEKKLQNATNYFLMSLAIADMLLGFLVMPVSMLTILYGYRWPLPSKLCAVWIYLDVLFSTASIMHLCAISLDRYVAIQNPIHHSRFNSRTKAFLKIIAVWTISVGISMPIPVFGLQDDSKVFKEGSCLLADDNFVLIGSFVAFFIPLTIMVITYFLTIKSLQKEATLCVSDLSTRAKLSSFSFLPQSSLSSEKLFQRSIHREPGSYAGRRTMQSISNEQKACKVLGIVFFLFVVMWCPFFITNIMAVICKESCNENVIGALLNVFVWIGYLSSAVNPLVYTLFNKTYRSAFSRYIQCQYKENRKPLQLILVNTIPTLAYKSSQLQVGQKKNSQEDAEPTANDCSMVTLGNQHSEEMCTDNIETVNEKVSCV
APJ antagonist: blocks the human apelin receptor APJ | P35414 | CHO-K1 APJ beta-arrestin complementation, luminescence | inhibition, % at 20 µM | 330,000 tested, 0.32% active;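 active = inhibition above about 40% at 20 µM, limit read from the data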;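 also: cells challenged with 10 nM apelin-13 agonist together with compound; plate controls were apelin-13 plus DMSO wells for no effect and DMSO wells lacking apelin-13 for full effect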
EBI2 antag: EBI2 (human) antagonism. inhibition, % at 5 µM. EBI2 beta-arrestin recruitment, luminescence, 7a,25-OHC stimulated. AID 651636. P32249. 360,000 tested, 0.81% active; in the data active = inhibition above about 38%;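 also: enzyme fragment complementation signal reports receptor beta-arrestin coupling in cells; 0% = agonist plus DMSO wells and 100% = wells without agonist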
* = called active by the depositor; nt = not tested or not shown; ! = repeats disagree. In the library only some 2.1% were active in any assay of this set; here they are far more common.

SMILES | CCR6 antagonist | APJ ag | CXCR6 block | HTR2A ag | APJ antagonist | EBI2 antag
CC(C)(C=O)C1=CC(=O)c2ccccc2C1=O | 103* | nt | 100* | -5 | nt | -2
O=C(COC(=O)Cc1ccc(F)cc1)NC1CCCC1 | 9 | -3 | -6 | 21* | 10 | 0
COc1ccccc1NS(=O)(=O)c1ccc(C)c(NS(=O)(=O)c2cc(NC(C)=O)ccc2OC)c1 | 0 | nt | -9 | 0 | nt | -7
CCOC(=O)N1CCC(c2cc(=O)n3[nH]ccc3n2)CC1 | 7 | -1 | -1 | -2 | -57 | 3
CN=c1scc(-c2ccccc2F)n1/N=C/c1ccc(O)c(O)c1O | 15 | nt | -3 | 9 | nt | 7
COc1ccc(-c2nc(-c3ccc4c(c3)OCO4)[nH]c2-c2ccc(OC)cc2)cc1 | 17 | 2 | 4 | -3 | 17 | 48*
COc1ccc(N2C(=O)CC(Cc3ccccc3)C2=O)cc1 (stereo not drawn) | 3 | -2 | -3 | 3 | -12 | -8
CC1=NN(c2ccccc2)C(=O)/C1=C/C=C/c1ccc(N(C)C)cc1 | 89* | nt | 71* | -2 | nt | 56*
c1ccc(CN2CCN(c3ncnc4nc[nH]c34)CC2)cc1 | -9 | -2 | -2 | 24* | 6 | -3
O=C(CCC(=O)N/N=C/c1ccco1)N/N=C/c1ccco1 | -6 | 0 | 2 | 1 | 4 | -9
COc1ccccc1-c1cc2nc(-c3ccccc3)cc(N3CCN(C(=O)c4ccoc4)CC3)n2n1 | nt | nt | -3 | -2 | nt | 12
CCOc1ccc(/C=C2\SC(N3CCc4ccccc4C3)=NC2=O)cc1 | -3 | -1 | 14 | 0 | 15 | 65*
Cc1ccc(Nc2c([N+](=O)[O-])ccc3c2=NC2(CCCCC2)N=3)cc1 | 31 | 4 | 5 | 5 | -46 | 62*
COc1ccc(Nc2nnc(-c3ccc(N4CCOCC4)c([N+](=O)[O-])c3)c3ccccc23)cc1 | 23 | nt | 11 | 31* | nt | 17
CN1N=C(C(=O)N2CCCC(N3CCN(c4ccc(F)cc4)CC3)C2)CCC1=O (stereo not drawn) | 8 | 4 | -4 | 2 | 15 | -8
C=CCn1c(O)c(C2=c3ccccc3=NC2=O)s/c1=N/c1nccs1 | 21 | 1 | 17 | -2 | -95 | 1
CN(C)S(=O)(=O)c1cccc(C(=O)Nc2ccc3c(c2)CCC3)c1 | -2 | 0 | 0 | 6 | 17 | 6
C#CC(=O)N(c1cccc(OC)c1)C(C(=O)NC1CCCC1)c1cccs1 (stereo not drawn) | 26 | 1 | 18 | -8 | 5 | 53*
COc1cc(/C=C2/C(=O)NN(c3ccc(Cl)cc3)C2=O)cc(Br)c1O | 25 | -6 | 26 | -1 | 24 | -9
Cc1ccc(CN2C(=O)C(Cc3ccccc3)Nc3ncnc(N4CCCCC4)c32)cc1 (stereo not drawn) | 51* | -4 | 41*! | -5 | 39 | 12
CCOc1ccc(NC(=O)c2ccc(OC)cc2)cc1 | -3 | -3 | 1 | -4 | 9 | 13
O=C(CSc1nnc2c(n1)[nH]c1ccccc12)NCc1ccccc1F | -5 | -3 | -4 | 15* | 8 | 3
COc1ccc(NC(=O)C2CCCN2S(=O)(=O)c2cccs2)c([N+](=O)[O-])c1 (stereo not drawn) | -3 | 7 | -3 | 0 | -26 | -9
COc1ccc(S(=O)(=O)N2CCCCC2)cc1NC(=O)C1CC1(Cl)Cl (stereo not drawn) | nt | nt | -1 | -10 | nt | 7
Cc1ccc(Nc2c(-c3ccccn3)nc3cc(C)ccn23)cc1 | 57* | -4 | 40* | -16 | 39 | 7
SMILES | CCR6 antagonist | APJ ag | CXCR6 block | HTR2A ag | APJ antagonist | EBI2 antag
Cc1cc(C(=O)N/N=C/c2cc(Cl)cc([N+](=O)[O-])c2O)c2ccccc2n1 | 35 | -6 | 23 | -17 | 12 | 54*
CNC(=S)NNC(=O)CCn1nc(C)c(Br)c1C | -6 | -2 | -1 | -6 | 21 | -4
CCC1(CC)NC(=O)N(CC(=O)OCC(=O)c2ccccc2OC)C1=O | 1 | -5 | 10 | 1 | -39 | 6
CN(C)CC(O)c1ccc(C=Cc2ccc(Cl)cc2)cc1 (stereo not drawn) | 88* | nt | 19 | -3 | nt | -22
CCOC(=O)C1NN=C(C(=O)c2ccccc2)C1c1ccc(Cl)cc1 (stereo not drawn) | 18 | -4 | 4 | -4 | 47* | -2
Nc1nc(-c2ccccc2)c(N=Nc2cccc3ccccc23)s1 | 55* | -9 | 43* | -9 | 39 | 11
N#CCCN(Cc1ccccc1)C(=O)c1cccs1 | 6 | -5 | -1 | 0 | 5 | -3
COc1cc(/C=C2/C(=O)NN(c3ccc(Cl)cc3)C2=O)ccc1OC(=O)c1ccco1 | 72* | -4 | 50* | -1 | 16 | 3
CCc1nc(N)nc(N)c1-c1ccc(Cl)c([N+](=O)[O-])c1 | 7 | nt | 4 | 3 | nt | 1
O=S1(=O)CC(N2CCN(CCO)CC2)CN1Cc1cn(Cc2ccccc2C(F)(F)F)nn1 (stereo not drawn) | nt | nt | 5 | 5 | nt | -13
Nc1c(Cl)ncnc1N/N=C/c1ccccn1 | 50* | nt | nt | nt | nt | nt
CN1C2C=C(N(CCc3c[nH]c4ccccc34)C(=O)c3ccc(Cl)cc3)CC1CC2 (stereo not drawn) | 24 | 0 | 4 | -5 | 5 | 61*
O=C(O)c1ccc(-n2nc(C(F)(F)F)c3c2CCCC3)cc1 | 3 | -4 | 4 | 1 | 1 | -1
NS(=O)(=O)c1ccc(Nc2ccc([N+](=O)[O-])c3nonc23)cc1 | 63* | -6 | 31 | -4 | 35 | 5
O=C1C2C3C=CC(CO)(O3)C2C(=O)N1c1ccccc1-c1ccccc1 (stereo not drawn) | 102* | -4 | 57* | -2 | 17 | -12
O=C(CSc1nnc(-c2ccc(Cl)cc2)n1-c1ccc(Cl)cc1)N/N=C/c1ccccc1C(=O)O | 15 | -5 | nt | nt | 10 | nt
O=C1CC2(CCN(C(=O)COc3ccccc3F)CC2)Oc2ccccc21 | 9 | -2 | -6 | 0 | 22 | 12
CCN(CC)c1ccc2cc(C(=O)NNC(=O)c3ccc(S(=O)(=O)N4CCCCC4)cc3)c(=O)oc2c1 | 69* | nt | 19 | 3 | nt | 2
CCOc1ccc(NC(=O)C(=O)NCCN2CCN(S(=O)(=O)c3ccccc3)CC2)cc1 | -18 | -1 | -1 | 1 | 7 | -12
O=c1[nH]c(=O)n(Cc2ccc(Oc3ccccc3)cc2)cc1Br | nt | -6 | -9 | 2 | 5 | 2
O=C(CN1C(=O)C2C3C=CC(C3)C2C1=O)OCC(=O)c1ccc([N+](=O)[O-])cc1 (stereo not drawn) | 1 | 0 | -9 | 7 | -20 | -17
